For data set [1], the target named is T1, Lanosterol 14-alpha demethylase (Homo sapiens, UniProt Q16850).
T1 sequence (Q16850 whole entry): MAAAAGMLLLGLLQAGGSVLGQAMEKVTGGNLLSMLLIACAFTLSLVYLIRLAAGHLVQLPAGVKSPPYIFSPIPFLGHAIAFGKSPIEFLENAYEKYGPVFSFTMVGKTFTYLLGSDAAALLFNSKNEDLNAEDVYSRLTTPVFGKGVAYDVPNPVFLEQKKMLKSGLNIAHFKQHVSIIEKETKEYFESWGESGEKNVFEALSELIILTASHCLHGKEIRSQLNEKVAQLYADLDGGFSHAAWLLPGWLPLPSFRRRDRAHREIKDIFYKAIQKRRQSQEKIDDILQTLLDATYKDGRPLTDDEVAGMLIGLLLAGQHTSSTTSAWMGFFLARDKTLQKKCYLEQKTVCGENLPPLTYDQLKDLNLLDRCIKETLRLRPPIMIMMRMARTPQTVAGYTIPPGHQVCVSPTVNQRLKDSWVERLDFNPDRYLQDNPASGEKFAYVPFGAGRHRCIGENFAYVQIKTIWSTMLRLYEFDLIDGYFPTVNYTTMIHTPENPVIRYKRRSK
Description: Inhibition of human CYP51 expressed in Topp 3 cells by lanosterol demethylase assay. It counts as cell-based. Put shortly:
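0.5 ml phosphate buffer pH 7.4 with KCN, NADPH regenerating system, 60 min at 37 °C. Triene product extracted and quantified by chromatography (ergosterol internal standard). IC50 read from plot of % activity remaining vs concentration.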

Data set [2] has as its target T1, Lanosterol 14-alpha demethylase. Description: Binding affinity to human CYP51.
Substrate in data set [3]: CC(C)=CCC[C@@H](C)[C@H]1CC[C@@]2(C)C3=C(CC[C@]12C)[C@@]1(C)CC[C@H](O)C(C)(C)[C@@H]1CC3
As to the kind of experiment: Binding affinity to human reconstituted CYP51.

Take `O=C(N[C@@H](Cc1c[nH]cn1)C(=O)N1CCC(O)CC1)c1cc2cc(Cl)ccc2[nH]1`: in data set [1], 1.3 µM corresponded to half-maximal inhibition (IC50).
In the case of `O=C(N[C@@H](Cc1ccc(O)cc1)C(=O)N1CCC(O)CC1)c1cc2cc(Cl)ccc2[nH]1`, the IC50 – broadly, the concentration that gives 50% inhibition – in data set [1] was 2.5 µM.
The molecule `O=C(N[C@@H](Cc1ccccc1F)C(=O)N1CCC(O)CC1)c1cc2cc(Cl)ccc2[nH]1` registered an IC50 in data set [1] of 0.8 µM.
As to `O=C(N[C@@H](Cc1cccnc1)C(=O)N1CCC(O)CC1)c1cc2cc(Cl)ccc2[nH]1`, in data set [1], the IC50 stood at 26 µM.
`O=C(NC(Cc1ccccc1)C(=O)O)c1cc2cc(Cl)ccc2[nH]1` (stereo not given): the IC50 in data set [1] is > 200 µM.
Same read-out and setting: with `O=C(N[C@@H](Cc1ccccc1)C(=O)N1CCC(O)CC1)c1cc2c([nH]1)CCCC2` the figure was > 200 µM; with `COc1ccc(C[C@H](NC(=O)c2cc3cc(Cl)ccc3[nH]2)C(=O)N2CCC(O)CC2)cc1`, 4.5 µM; with `O=C(N[C@@H](Cc1ccccc1)C(=O)N1CCC(O)CC1)c1cc2cc(Cl)ccc2[nH]1`, 3.1 µM.
The molecule `O=C(N[C@@H](Cc1ccccc1)C(=O)N1CCC(O)CC1)c1cc2ccccc2[nH]1` yielded an IC50 in data set [1] of 0.91 µM.
In the case of `O=C(NC(Cc1ccccc1)C(=O)N1CCC(O)CC1)c1ccc[nH]1` (stereo not given), the IC50 in data set [1] was > 200 µM.
Same read-out and setting: with `O=C(N[C@H](Cc1ccccc1)C(=O)N1CCC(O)CC1)c1cc2cc(Cl)ccc2[nH]1` the figure was 100 µM; with `O=C(N[C@@H](Cc1ccc(Cl)cc1)C(=O)N1CCC(O)CC1)c1cc2cc(Cl)ccc2[nH]1`, 9.7 µM.
`O=C(N[C@@H](Cc1ccccc1)C(=O)N1CCC(O)CC1)c1cc2cc(F)ccc2[nH]1` had an IC50 in data set [1] of 75 µM.
For `O=C(NC1(C(=O)N2CCC(O)CC2)CCCC1)c1cc2cc(Cl)ccc2[nH]1`, the IC50 in data set [1] is 100 µM.
The molecule `O=C(N[C@@H](Cc1ccc(F)cc1)C(=O)N1CCC(O)CC1)c1cc2cc(Cl)ccc2[nH]1` displayed an IC50 in data set [1] of 4 µM.
`O=C(N[C@@H](Cc1ccccc1Cl)C(=O)N1CCC(O)CC1)c1cc2cc(Cl)ccc2[nH]1` [ANALOGUE A]: the IC50 in data set [1] amounted to 0.3 µM.
Regarding `CCCCC/C=C\C/C=C\C/C=C\C/C=C\CCCC(=O)NCCO` [ANANDAMIDE], the IC50 in data set [1] is > 200 µM.
With `CCCCC/C=C\C/C=C\C/C=C\C/C=C\CCCC(=O)O` [ARACHIDONIC ACID], in data set [1], the IC50 is > 200 µM.
As for `Clc1ccc(C2(Cn3cncn3)OCCO2)c(Cl)c1` [AZACONAZOLE], the IC50 in data set [1] is > 10 µM.
The same measure, in the same setting: the value for `c1ccc2[nH]cnc2c1` [BENZIMIDAZOLE] was > 200 µM.
The molecule `c1ccc(-c2ccc(C(c3ccccc3)n3ccnc3)cc2)cc1` (stereo not given) [BIFONAZOLE] had a half-inhibitory concentration (IC50) in data set [1] of 0.342 µM.
Consider `CCCNC(=O)NS(=O)(=O)c1ccc(Cl)cc1` [CHLORPROPAMIDE], for which, in data set [1], the IC50 was > 200 µM.
Same read-out and setting: the value for `CC(C)CCC[C@@H](C)[C@H]1CC[C@H]2[C@@H]3CC=C4C[C@@H](O)CC[C@]4(C)[C@H]3CC[C@]12C` [CHOLESTEROL] was > 200 µM; that for `Clc1ccccc1C(c1ccccc1)(c1ccccc1)n1ccnc1` [CLOTRIMAZOLE] was 0.13 µM; that for `Clc1ccc(COC(Cn2ccnc2)c2ccc(Cl)cc2Cl)cc1` (stereo not given) [ECONAZOLE] was 0.05 µM.
Same read-out and setting: with `CC[C@H]1OC(=O)[C@H](C)[C@@H](O[C@H]2C[C@@](C)(OC)[C@@H](O)[C@H](C)O2)[C@H](C)[C@@H](O[C@@H]2O[C@H](C)C[C@H](N(C)C)[C@H]2O)[C@](C)(O)C[C@@H](C)C(=O)[C@H](C)[C@@H](O)[C@]1(C)O` [ERYTHROMYCIN] the figure was > 200 µM; with `COC1=CC(=O)C[C@@H](C)[C@]12Oc1c(Cl)c(OC)cc(OC)c1C2=O` [GRISEOFULVIN], 50 µM; with `CCC(C)n1ncn(-c2ccc(N3CCN(c4ccc(OCC5COC(Cn6cncn6)(c6ccc(Cl)cc6Cl)O5)cc4)CC3)cc2)c1=O` (stereo not given) [ITRACONAZOLE], 3.6 µM.
As for `CC(=O)N1CCN(c2ccc(OC[C@H]3CO[C@](Cn4ccnc4)(c4ccc(Cl)cc4Cl)O3)cc2)CC1` [KETOCONAZOLE], the Kd (commonly the equilibrium constant for the complex coming apart) in data set [2] was 8 µM. Also, the IC50 in data set [1] stood at 0.19 µM.
`CC[C@H](C)C(=O)O[C@H]1C[C@@H](C)C=C2C=C[C@H](C)[C@H](CC[C@@H]3C[C@@H](O)CC(=O)O3)[C@H]21` [LOVASTATIN]: in data set [1], the IC50 is > 200 µM.
Still for that read-out and setting: with `Cn1cc[nH]c1=S` [METHIMAZOLE] the figure was > 200 µM; with `Cc1ncc([N+](=O)[O-])n1CCO` [METRONIDAZOLE], > 200 µM; with `Clc1ccc(COC(Cn2ccnc2)c2ccc(Cl)cc2Cl)c(Cl)c1` (stereo not given) [MICONAZOLE], 0.2 µM.
Still for that read-out and setting: with `CC(=O)[C@H]1CC[C@H]2[C@@H]3CC=C4C[C@@H](O)CC[C@]4(C)[C@H]3CC[C@]12C` [PREGNENOLONE] the figure was > 200 µM; with `CC(=O)[C@H]1CC[C@H]2[C@@H]3CCC4=CC(=O)CC[C@]4(C)[C@H]3CC[C@]12C` [PROGESTERONE], > 200 µM; with `CO[C@H]1/C=C/O[C@@]2(C)Oc3c(C)c(O)c4c(O)c(c(/C=N/N5CCN(C)CC5)c(O)c4c3C2=O)NC(=O)/C(C)=C\C=C\[C@H](C)[C@H](O)[C@@H](C)[C@@H](O)[C@@H](C)[C@H](OC(C)=O)[C@@H]1C` [RIFAMPIN], 30 µM.
The same measure, in the same setting: the value for `Nc1ccc(S(=O)(=O)Nc2ccnn2-c2ccccc2)cc1` [SULFAPHENAZOLE] was > 200 µM.
Consider `O=C1C(CC[S+]([O-])c2ccccc2)C(=O)N(c2ccccc2)N1c1ccccc1` (stereo not given) [SULFINPYRAZONE], for which the IC50 in data set [1] is > 200 µM.
On to `CC(C)N1CCN(c2ccc(OC[C@H]3CO[C@](Cn4cncn4)(c4ccc(Cl)cc4Cl)O3)cc2)CC1` [TERCONAZOLE], for which the IC50 in data set [1] was 3 µM.
On the same count and under the same terms, the value for `C[C@]12CC[C@H]3[C@@H](CCC4=CC(=O)CC[C@@]43C)[C@@H]1CC[C@@H]2O` [TESTOSTERONE] was 50 µM; that for `CCCCNC(=O)NS(=O)(=O)c1ccc(C)cc1` [TOLBUTAMIDE] was > 200 µM; that for `Cc1cccc(N(C)C(=S)Oc2ccc3ccccc3c2)c1` [TOLNAFTATE] was 50 µM.
The same measure, in the same setting: with `OC(c1ccccc1)(c1cncnc1)c1ccc(Cl)cc1Cl` (stereo not given) [TRIARIMOL] the figure was > 10 µM.

B1: Lanosterol 14-alpha demethylase (Homo sapiens) (protein)
chain: T1 sequence (Q16850 whole entry)
For the molecule B1, the Km (commonly the concentration of substrate that gives half-maximal velocity) in data set [3] was found to be 30 µM.

The values above are taken from ChEMBL document CHEMBL1143822, “Three-dimensional quantitative structure-activity relationship analysis of human CYP51 inhibitors” (Drug Metab Dispos, 2007).
